High-throughput results as filed in PubChem.
The list is not random: actives were taken first. Their share in the collection is about 3.1%.
MEKK3 PB1 HTS = MEKK3-MEK5 PB1 interaction, increase or decrease. actives 1.4% (n = 290,000). binding response (% of control), % at 10 µM. AID 1529. bead-based flow cytometry, Alexa488-MEK5 binding to MEKK3; actives lie on both sides; 0 = blocked by unlabeled MEK5, 100 = vehicle;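 active means binding response more than 3 SD above or below the average of its plate-row segment, actives on both sides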;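 further: Alexa488 bead fluorescence after subtracting the streptavidin-only scavenger bead signal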
MEKK2 WT-MEK5 = raises or lowers MEK5 binding to wildtype human MEKK2 PB1 domain. actives 1.1% (n = 290,000). bead flow cytometry, Alexa488-MEK5 binding to MEKK2 WT; actives lie on both sides. Q9Y2U5. binding response (% of control), % at 10 µM; in the data active means binding response below about 67% or above about 130%
Apaf1 inhib = human Apaf-1 inhibition | O14727 | reconstituted apoptosome caspase-3 activity, DEVD-Rh110 fluorescence | inhibition, % at 20 µM | actives 0.71% (n = 330,000); active means inhibition of at least 40% at 20 µM;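 further: plate controls were DMSO wells for no effect and DEVD-CHO caspase inhibitor wells for full effect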
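detection = Rh110 fluorescence intensity | test system = biochemical Apaf-1 apoptosome reconstitution | also added = cytochrome c and DEVD-Rh110 substrate | schedule = 30 min plus 50 min, RT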
PREPL inhibitor = inhibitors of human prolyl oligopeptidase-like enzyme PREPL; AID 2751; recombinant PREPL, fluorescence polarization activity-based probe; Q4J6C6; inhibition, % at 5.96 µM; actives 0.68% (n = 320,000); in the data active means inhibition above about 43%;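 further: 0% = enzyme with DMSO and 100% = wells lacking enzyme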
MEKK2 mut-MEK5 = signal of MEK5 binding to mutant human MEKK2 PB1 domain | bead flow cytometry, Alexa488-MEK5 binding to MEKK2 mutant | percent response, % at 10 µM | actives 0.35% (n = 290,000) | AID 1530; in the data active means percent response above about 24%, passing the limit was not always enough
UBC13 polyUb = blocks human UBC13 polyubiquitin chain formation | actives 0.47% (n = 330,000) | inhibition, % at 20 µM | P61088 | TR-FRET; in the data active means inhibition above about 45%, passing the limit was not always enough
MEKK2wt confirm = raises or lowers MEK5 binding to wildtype human MEKK2, retest | shares compounds with MEKK3 PB1 HTS | bead flow cytometry, Alexa488-MEK5 binding to MEKK2 WT; actives lie on both sides | binding response (% of control), % at 10 µM | actives 2.4% (n = 5,900); in the data active means binding response below about 16% or above about 210%; inactive means in between
MEKK2mut confirm = signal of MEK5 binding to mutant human MEKK2, retest; shares compounds with MEKK3 PB1 HTS; percent response, % at 10 µM; actives 2% (n = 5,900); bead flow cytometry, Alexa488-MEK5 binding to MEKK2 mutant; in the data active means percent response mostly above about 71%, no sharp cut-off; inactive means mostly below about 38%;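 further: higher means compound restores mutant binding toward wildtype level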
MEKK3-MEK5 inh = confirmation of inhibitors of MEK5 binding to human MEKK3 | shares compounds with MEKK3 PB1 HTS | bead flow cytometry, Alexa488-MEK5 binding to MEKK3; active compounds read low | binding response (% of control), % at 10 µM | actives 1.8% (n = 5,900) | AID 1894;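 active means binding response below 72% of control, or above a set upper limit, though filed actives all read lower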;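 further: 100% = DMSO only wells and 0% = binding blocked by excess unlabeled MEK5; lower values mean stronger disruption of MEK5 binding to MEKK3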
* hit, by the source's call; · = no result shown; [ ] = dose if it differs, or a comment.

SMILES	MEKK3 PB1 HTS	MEKK2 WT-MEK5	Apaf1 inhib	PREPL inhibitor	MEKK2 mut-MEK5	UBC13 polyUb	MEKK2wt confirm	MEKK2mut confirm	MEKK3-MEK5 inh
Oc1ccccc1C1CCCCC1c1ccccc1 (centres undefined)	107.0	106.0	·	3.3	7.0	·	·	·	·
O=C(COc1ccccc1-c1ccccc1)NCc1cccc(Cl)c1	111.0	147.0*	4.6	-10.8	27.0	8.3	99.0	-6.0	99.0
CCCCn1c(N)c(N(CC)C(=O)c2ccc([N+](=O)[O-])c(C)c2)c(=O)[nH]c1=O	97.0	98.0	-0.6	15.9	0.0	-2.0	·	·	·
O=C(NCCc1ccc(Cl)cc1)C1CCC(CNc2nc(=S)[nH]c3ccccc23)CC1 (centres undefined)	104.0	99.0	14.2	-3.0	-11.0	-0.6	·	·	·
Cc1nc(NC(=S)NC(=O)COc2ccc(Cl)cc2)ccc1Br	139.0*	104.0	-9.7	-0.5	-1.0	0.3	101.0	4.0	102.0
CCn1ccc(C(=O)Nc2ncc(C)s2)n1	98.0	107.0	-1.5	4.4	6.0	1.1	·	·	·
CCCCN1CC[C@H]2C=CC[C@@H](C(=O)Nc3nccs3)[C@H]2C1=O	107.0	103.0	-3.3	-2.4	0.0	6.6	·	·	·
N#Cc1ccc(-c2csc(NC(=O)c3cc(-c4cccs4)nc4ccccc34)n2)cc1	63.0*[inhibitor]	38.0*[inhibitor]	-28.1	-5.7	-31.0	-3.7	103.0	10.0	107.0
NC(=O)c1nn(-c2ccccc2)nc1NC(=O)Cn1nnc(-c2ccccc2)n1	132.0*	104.0	-3.1	-1.5	-1.0	-1.2	92.0	-5.0	99.0
c1nc(NCc2ccc3c(c2)OCO3)c2cc(-c3ccc4c(c3)OCCO4)ccc2n1	·	·	20.6	22.5	·	3.6	·	·	·
CCOc1ccc(C(=O)/C=C/c2cn(CN3CCN(C)CC3)c3ccccc23)cc1	112.0	204.0*	32.0	20.2	41.0*	22.4	156.0	27.0	109.0
Cc1cc(NC(=O)CSc2nnc(CNC(=O)c3c(F)cccc3F)o2)no1	104.0	107.0	8.9	22.0	7.0	1.2	·	·	·
COc1ccc(N2CCC(CNC(=O)Nc3ccc(Cl)cc3)C2)cc1 (centres undefined)	141.0*	142.0	5.7	3.4	7.0	-6.7	106.0	2.0	100.0
O=C(O)c1ccccc1C(=O)c1ccc2c(c1)N(Cc1ccc(Cl)c(Cl)c1)C(=O)CO2	90.0	85.0	14.0	15.2	-10.0	12.3	·	·	·
CN1CCN(c2ccc(Cl)cc2NC(=O)CCN2C(=O)c3ccccc3C2=O)CC1	108.0	171.0*	12.9	41.8	0.0	36.4	155.0	34.0	101.0
Cc1ccc(C(OCC(O)CNC(CO)C(O)c2ccc([N+](=O)[O-])cc2)c2ccccc2)cc1 (centres undefined)	103.0	113.0	13.6	24.6	12.0	14.3	·	·	·
COc1ccc(CCC(=O)Nc2cccc(Cl)c2)cc1	130.0*	107.0	11.1	-6.9	0.0	19.5	122.0	10.0	105.0
COc1ccc(CN2CCNC(=O)C2CC(=O)NC2CCCCCCC2)cc1C (centres undefined)	108.0	128.0	20.8	7.3	28.0*	-4.0	·	·	·
COC(=O)c1cc(OC)c(OC)cc1NC(=O)Cc1cccs1	5.0*[inhibitor]	7.0*[inhibitor]	-11.6	1.7	-46.0	4.2	99.0	-3.0	98.0
O=C(COC(=O)c1cccs1)NCCc1ccc(F)cc1	·	·	1.3	·	·	3.6	·	·	·
Cc1ccccc1N(CC(=O)NC1CCCC1)C(=O)C1(C)CC(=O)N=C2C=CC(Cl)=CN21 (centres undefined)	103.0	99.0	0.3	13.4	1.0	15.1	·	·	·
CCC1(c2ccc(F)cc2)NC(=O)N(CC(=O)N2CCN(S(=O)(=O)c3ccc(C)cc3)CC2)C1=O (centres undefined)	·	·	7.9	-3.3	·	-5.5	·	·	·
Cc1ccc2oc(=O)n(Cc3ccccc3)c2c1	105.0	104.0	-6.9	-7.3	3.0	-1.6	·	·	·
CNC(=S)NCc1ccc(OC)cc1	55.0*[inhibitor]	94.0	5.8	-7.2	-1.0	6.4	104.0	-1.0	101.0
O=C(Nc1nnc(-c2ccccn2)o1)c1cccc(Cl)c1	87.0	96.0	11.5	9.8	-6.0	-27.3	·	·	·
SMILES	MEKK3 PB1 HTS	MEKK2 WT-MEK5	Apaf1 inhib	PREPL inhibitor	MEKK2 mut-MEK5	UBC13 polyUb	MEKK2wt confirm	MEKK2mut confirm	MEKK3-MEK5 inh
CCC1Oc2ccc(C)cc2N(CC(=O)NCCN2CCCCCC2)C1=O (centres undefined)	107.0	137.0*	3.5	6.5	22.0	-6.0	115.0	6.0	100.0
CCCC(=O)Nc1nc2nc(-c3ccccc3)cc(-c3ccccc3)n2n1	0.0*[inhibitor]	0.0*[inhibitor]	9.8	-0.2	-17.0	15.5	103.0	9.0	106.0
O=C1CC(NS(=O)(=O)c2ccc3ccccc3c2)CN1c1ccccc1 (centres undefined)	·	·	10.2	-39.6	·	5.8	·	·	·
CC(C)C(NC(=O)c1ccc(C(C)(C)C)cc1)C(=O)NCc1ccccn1 (centres undefined)	·	·	-5.4	5.5	·	22.9	·	·	·
Cc1ccc(S(=O)(=O)n2[nH]c(=O)cc2NC(=O)c2cccs2)cc1	1.0*[inhibitor]	-4.0*[inhibitor]	0.2	18.7	2.0	-8.6	94.0	-5.0	98.0
O=C(O)/C(=C\c1cccc(OCc2ccccc2)c1)c1ccc(F)cc1	94.0	93.0	11.1	-13.4	-8.0	-6.9	·	·	·
Cc1c(C(=O)C(=O)N2c3ccc(F)cc3CCC2C)c2ccccc2n1C (centres undefined)	141.0*	108.0	20.2	0.5	1.0	-2.7	97.0	-4.0	104.0
COc1cc(O)c(C(CC(=O)N2CCCC2)c2ccc3c(c2)OCO3)c(OC)c1 (centres undefined)	96.0	94.0	6.5	2.9	-13.0	-1.8	·	·	·
S=C(Nc1ccc(Br)cc1)NC1CCCCC1	151.0*	116.0	3.1	3.6	1.0	-9.2	108.0	6.0	107.0
COc1ccccc1C(CCNCc1ccccc1)c1ccc(OC(C)C)cc1 (centres undefined)	110.0	158.0*	33.2	-20.6	24.0*	20.6	148.0	30.0	108.0
Cc1[nH]c2c(C)cccc2c(=O)c1CN1CCCCCC1	105.0	122.0	6.9	14.5	11.0	7.6	·	·	·
COc1cc(N2CCCC2)ccc1C=O	103.0	90.0	-19.3	14.2	-8.0	-5.9	·	·	·
O=C(NN1C(=O)c2ccc(-c3ccc4c(c3)C(=O)N(NC(=O)c3cccnc3)C4=O)cc2C1=O)c1cccnc1	135.0*	114.0	13.0	0.3	1.0	-8.9	100.0	2.0	99.0
